Consider 63 compounds from the M2OR odorant receptor database.

Structures are written as SMILES.

Common to all, as to details: stereoisomer not certain
For one test, the target named is T1, OR51B5 (Homo sapiens) (UniProt Q9H339).
T1 sequence (whole entry): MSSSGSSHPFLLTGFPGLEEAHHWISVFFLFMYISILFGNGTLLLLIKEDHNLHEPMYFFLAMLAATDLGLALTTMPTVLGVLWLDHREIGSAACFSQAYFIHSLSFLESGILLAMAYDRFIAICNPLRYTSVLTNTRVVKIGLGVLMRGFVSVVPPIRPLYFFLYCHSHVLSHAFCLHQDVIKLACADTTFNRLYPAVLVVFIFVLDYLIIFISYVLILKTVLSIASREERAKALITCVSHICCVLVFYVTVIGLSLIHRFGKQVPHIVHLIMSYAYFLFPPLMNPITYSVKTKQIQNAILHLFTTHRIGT
The gist of the method: (§1)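 Assay methods differ from source to source, frequently being transient luciferase assays in mammalian cell lines. For each receptor–molecule pair, the label responsive (active) applies when the original authors judged the measured signal statistically different from baseline, and non-responsive (inactive) applies otherwise.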

The next test addresses T2, OR51E1 (Homo sapiens) (UniProt Q8TCB6).
T2 sequence (whole entry): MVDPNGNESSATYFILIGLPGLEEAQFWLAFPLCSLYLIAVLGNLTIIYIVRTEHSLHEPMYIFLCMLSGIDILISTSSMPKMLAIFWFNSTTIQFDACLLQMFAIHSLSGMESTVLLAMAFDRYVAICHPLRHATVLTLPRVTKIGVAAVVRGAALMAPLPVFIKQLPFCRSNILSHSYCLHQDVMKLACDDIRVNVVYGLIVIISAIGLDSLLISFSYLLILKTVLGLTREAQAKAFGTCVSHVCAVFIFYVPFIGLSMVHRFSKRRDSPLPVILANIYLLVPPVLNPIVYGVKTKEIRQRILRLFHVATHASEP
The method, boiled down: as §1

For another test, the target named is T3, OR51E2 (Homo sapiens) (UniProt Q9H255).
T3 sequence (whole entry): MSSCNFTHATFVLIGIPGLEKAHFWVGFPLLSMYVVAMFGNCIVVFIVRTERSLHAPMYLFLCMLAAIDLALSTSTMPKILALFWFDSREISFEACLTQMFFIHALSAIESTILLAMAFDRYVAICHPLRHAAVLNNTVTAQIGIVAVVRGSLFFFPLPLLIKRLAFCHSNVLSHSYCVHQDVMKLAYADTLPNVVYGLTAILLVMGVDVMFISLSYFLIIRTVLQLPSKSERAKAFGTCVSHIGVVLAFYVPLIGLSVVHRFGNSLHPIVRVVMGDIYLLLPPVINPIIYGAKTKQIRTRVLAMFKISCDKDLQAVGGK
The gist of the method: as §1

With `CCCCCCCCO`, the “odorant receptor agonist call” value with OR51B5 (Homo sapiens), in the test with OR51E1 (Homo sapiens) and with OR51E2 (Homo sapiens) was “inactive” in each case.
As for `O=C([O-])c1ccccc1.[H+]`, the “odorant receptor agonist call” value in the test with OR51E1 (Homo sapiens) is “inactive”.
As to `CC(C)=CCCC(C)=CCCC(C)=CCO`, the “odorant receptor agonist call” value in the test with OR51B5 (Homo sapiens) is “active”.
Same read-out and setting: under `CCCCCCCCCCCCCCCCCC(=O)[O-].[H+]` stands “inactive”; under `CC(C=O)Cc1ccc(C(C)(C)C)cc1` (stereo unspecified), “inactive”.
Same read-out and setting: under `CCCCCCCCCCCCO` stands “inactive”; under `CCCO`, “inactive”.
In the case of `CCCC(C)C(=O)O` (stereo unspecified), the “odorant receptor agonist call” value with OR51E1 (Homo sapiens) was “active”.
Take `Cc1ccc(C(C)C)cc1`: the “odorant receptor agonist call” value in the test with OR51B5 (Homo sapiens) is “inactive”.
As to `CCCCCCCCCCCCCC(=O)O`, the “odorant receptor agonist call” value in the test with OR51B5 (Homo sapiens) and in the test with OR51E1 (Homo sapiens) was “inactive” throughout.
On to `CCCCCCCCCCCCCCCCCC(=O)OCC`, for which the “odorant receptor agonist call” value with OR51B5 (Homo sapiens) is “inactive”.
For `CCCCCCCCCCCCCCCC(=O)[O-].[H+]`, the “odorant receptor agonist call” value with OR51B5 (Homo sapiens) and with OR51E1 (Homo sapiens) was “inactive” throughout.
Consider `CCCCOCC(C)O` (stereo unspecified), for which the “odorant receptor agonist call” value with OR51B5 (Homo sapiens) is “inactive”.
`CC(C)=CCCC(C)CCO` (stereo unspecified): the “odorant receptor agonist call” value with OR51E1 (Homo sapiens) and with OR51E2 (Homo sapiens) was “inactive” in each case.
With `CCCCCCCCCS`, the “odorant receptor agonist call” value in the test with OR51E1 (Homo sapiens) and with OR51E2 (Homo sapiens) was “inactive” each time.
As to `CCCCCCCCCC(=O)OC`, the “odorant receptor agonist call” value with OR51B5 (Homo sapiens) is “inactive”.
On to `CCCCCCCC(=O)[O-].[H+]`, for which the “odorant receptor agonist call” value with OR51B5 (Homo sapiens), with OR51E1 (Homo sapiens) and in the test with OR51E2 (Homo sapiens) was “inactive” throughout.
On to `O=c1ccc2ccccc2o1`, for which the “odorant receptor agonist call” value with OR51B5 (Homo sapiens), with OR51E1 (Homo sapiens) and in the test with OR51E2 (Homo sapiens) was “inactive” each time.
Turning to `CCCCCCCCCCCC(=O)O`, in the test with OR51B5 (Homo sapiens), the “odorant receptor agonist call” value is “active”. Also, the “odorant receptor agonist call” value in the test with OR51E1 (Homo sapiens) is “inactive”.
As to `CCCCCCCCCCCCCCCC(=O)OC`, the “odorant receptor agonist call” value with OR51B5 (Homo sapiens) was “inactive”.
For `CCCCCCCCCCCCCCCCCC(=O)OC`, in the test with OR51B5 (Homo sapiens), the “odorant receptor agonist call” value was “inactive”.
`O=C([O-])CC(O)(CC(=O)O)C(=O)[O-].[H+].[H+]`: the “odorant receptor agonist call” value with OR51E1 (Homo sapiens) is “inactive”.
With `CCCCC(=O)C(C)=O`, in the test with OR51B5 (Homo sapiens), the “odorant receptor agonist call” value was “inactive”.
For `CCCC(=O)CC`, the “odorant receptor agonist call” value with OR51B5 (Homo sapiens) was “inactive”.
Same read-out and setting: under `CCCCCCCCCC(=O)OCC` stands “inactive”; under `CCCCCCCCCCCCCCC(=O)O`, “inactive”.
On to `CCC(C)CC(=O)O` (stereo unspecified), for which the “odorant receptor agonist call” value in the test with OR51E1 (Homo sapiens) was “active”.
Consider `CCC(C)CO` (stereo unspecified), for which the “odorant receptor agonist call” value with OR51B5 (Homo sapiens) is “inactive”.
Regarding `CCC(O)CC`, the “odorant receptor agonist call” value with OR51B5 (Homo sapiens) is “inactive”.
Turning to `c1ccccc1`, the “odorant receptor agonist call” value in the test with OR51E1 (Homo sapiens) and in the test with OR51E2 (Homo sapiens) was “inactive” each time.
As to `CCOC(=O)C(C)C`, the “odorant receptor agonist call” value with OR51E1 (Homo sapiens) and with OR51E2 (Homo sapiens) was “inactive” throughout.
Consider `CCCCCCCC(C)=O`, for which the “odorant receptor agonist call” value in the test with OR51E1 (Homo sapiens) and with OR51E2 (Homo sapiens) was “inactive” throughout.
Take `CCCCCO`: the “odorant receptor agonist call” value with OR51E1 (Homo sapiens) and with OR51E2 (Homo sapiens) was “inactive” throughout.
On to `CCCCCOC(=O)CCCCC`, for which the “odorant receptor agonist call” value with OR51E1 (Homo sapiens) and in the test with OR51E2 (Homo sapiens) was “inactive” each time.
For the compound `CCCCCCCCCC(=O)[O-].[H+]`, the “odorant receptor agonist call” value with OR51E1 (Homo sapiens) and with OR51E2 (Homo sapiens) was “inactive” each time.
With `CCCCCCO`, the “odorant receptor agonist call” value in the test with OR51E1 (Homo sapiens) and in the test with OR51E2 (Homo sapiens) was “inactive” throughout.
`CC12CCC(CC1=O)C2(C)C` (stereo unspecified): the “odorant receptor agonist call” value with OR51E1 (Homo sapiens) and with OR51E2 (Homo sapiens) was “inactive” in each case.
Turning to `CCC(C(=O)O)c1ccccc1` (stereo unspecified), the “odorant receptor agonist call” value with OR51E1 (Homo sapiens) and with OR51E2 (Homo sapiens) was “inactive” throughout.
`CCCCC(=O)CC`: the “odorant receptor agonist call” value with OR51E1 (Homo sapiens) and with OR51E2 (Homo sapiens) was “inactive” each time.
For `CC(=O)OCc1ccccc1`, the “odorant receptor agonist call” value in the test with OR51E1 (Homo sapiens) and with OR51E2 (Homo sapiens) was “inactive” each time.
For `O=C1CCOc2ccccc21`, the “odorant receptor agonist call” value with OR51E1 (Homo sapiens) and with OR51E2 (Homo sapiens) was “inactive” each time.
Take `CC(=O)OCC=C(C)C`: the “odorant receptor agonist call” value with OR51E1 (Homo sapiens) and with OR51E2 (Homo sapiens) was “inactive” throughout.
For the compound `CCCCCCC(C)=O`, the “odorant receptor agonist call” value in the test with OR51E1 (Homo sapiens) and in the test with OR51E2 (Homo sapiens) was “inactive” each time.
As for `CCCCCCCO`, the “odorant receptor agonist call” value in the test with OR51E1 (Homo sapiens) and with OR51E2 (Homo sapiens) was “inactive” throughout.
For `CCC(=O)C(=O)CC`, the “odorant receptor agonist call” value with OR51E1 (Homo sapiens) and in the test with OR51E2 (Homo sapiens) was “inactive” each time.
`CCCC(=O)C(C)=O`: the “odorant receptor agonist call” value in the test with OR51E1 (Homo sapiens) and in the test with OR51E2 (Homo sapiens) was “inactive” in each case.
On to `CCCCCC=O`, for which the “odorant receptor agonist call” value with OR51E1 (Homo sapiens) and with OR51E2 (Homo sapiens) was “inactive” throughout.
Turning to `CCCC(C)=O`, the “odorant receptor agonist call” value in the test with OR51E1 (Homo sapiens) and with OR51E2 (Homo sapiens) was “inactive” throughout.
Turning to `CCCCCCOC(C)=O`, the “odorant receptor agonist call” value with OR51E1 (Homo sapiens) and in the test with OR51E2 (Homo sapiens) was “inactive” throughout.
Consider `COc1cc(C(=O)O)ccc1O`, for which the “odorant receptor agonist call” value in the test with OR51E1 (Homo sapiens) and in the test with OR51E2 (Homo sapiens) was “inactive” throughout.
For `C=C(C)C1CCC(C)C(=O)C1` (stereo unspecified), the “odorant receptor agonist call” value with OR51E1 (Homo sapiens) and with OR51E2 (Homo sapiens) was “inactive” in each case.
On to `CCCCC(=O)O`, for which the “odorant receptor agonist call” value with OR51E2 (Homo sapiens) was “inactive”.
Regarding `O=C1Cc2ccccc2O1`, the “odorant receptor agonist call” value with OR51E1 (Homo sapiens) and with OR51E2 (Homo sapiens) was “inactive” throughout.
As for `CC(=O)C=CC1=C(C)CCCC1(C)C`, the “odorant receptor agonist call” value with OR51E2 (Homo sapiens) is “inactive”.
For the compound `CCCCOC(=O)C(C)OC(=O)CCC` (stereo unspecified), the “odorant receptor agonist call” value with OR51E1 (Homo sapiens) is “active”. Also, the “odorant receptor agonist call” value with OR51E2 (Homo sapiens) was “inactive”.
As for `CCCCCCCCCCO`, the “odorant receptor agonist call” value in the test with OR51E1 (Homo sapiens) and in the test with OR51E2 (Homo sapiens) was “inactive” each time.
Turning to `CCCCCCCCS`, the “odorant receptor agonist call” value in the test with OR51E1 (Homo sapiens) and with OR51E2 (Homo sapiens) was “inactive” each time.
For the compound `CCCCCC(=O)CC`, the “odorant receptor agonist call” value with OR51E1 (Homo sapiens) and with OR51E2 (Homo sapiens) was “inactive” throughout.
On to `CCCCCCCCCO`, for which the “odorant receptor agonist call” value in the test with OR51E1 (Homo sapiens) and with OR51E2 (Homo sapiens) was “inactive” each time.
For `CC(=O)Oc1ccccc1`, the “odorant receptor agonist call” value with OR51E1 (Homo sapiens) and with OR51E2 (Homo sapiens) was “inactive” in each case.
For the compound `CCCCC(C)=O`, the “odorant receptor agonist call” value in the test with OR51E1 (Homo sapiens) and in the test with OR51E2 (Homo sapiens) was “inactive” each time.
For `CCCCOC=O`, the “odorant receptor agonist call” value in the test with OR51E1 (Homo sapiens) and with OR51E2 (Homo sapiens) was “inactive” each time.
With `O=C(c1ccccc1)c1ccccc1`, the “odorant receptor agonist call” value in the test with OR51E1 (Homo sapiens) and with OR51E2 (Homo sapiens) was “inactive” in each case.
